ChEMBL document CHEMBL4706563, “Triphenylethylene analogues: Design, synthesis and evaluation of antitumor activity and topoisomerase inhibitors” (Eur J Med Chem, 2020)
Activity calls are given as the source filed them. No cut-off for these calls is given here.

Assays:
Format in all cases: functional
SR = assay: Antiproliferative activity against human SR cells assessed as growth inhibition at 10 uM relative to control; conditions: read-out: GI
Procedure, shortened: (§1)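 NCI 60 human tumour cell line panel screen. Compounds tested at a single dose and growth inhibition (%) determined for each line.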

CCRF-CEM = assay: Antiproliferative activity against human CCRF-CEM cells assessed as growth inhibition at 10 uM relative to control; conditions: read-out: GI
Procedure, shortened: (§2)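 Single-dose screen run by the US National Cancer Institute across its 60-human tumour cell line panel. Each compound was tested at one concentration. Percent growth inhibition was recorded for each cell line.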

HL-60(TB) = assay: Antiproliferative activity against human HL-60(TB) cells assessed as growth inhibition at 10 uM relative to control; conditions: read-out: GI
K562 = assay: Antiproliferative activity against human K562 cells assessed as growth inhibition at 10 uM relative to control; conditions: read-out: GI; procedure, shortened: as §2
MOLT-4 = assay: Antiproliferative activity against human MOLT-4 cells assessed as growth inhibition at 10 uM relative to control; conditions: read-out: GI; procedure, shortened: as §2
RPMI-8226 = assay: Antiproliferative activity against human RPMI-8226 cells assessed as growth inhibition at 10 uM relative to control; conditions: read-out: GI; procedure, shortened: as §2
A549 = assay: Antiproliferative activity against human A549 cells assessed as growth inhibition at 10 uM relative to control; conditions: read-out: GI; procedure, shortened: as §2
EKVX = assay: Antiproliferative activity against human EKVX cells assessed as growth inhibition at 10 uM relative to control; conditions: read-out: GI; procedure, shortened: as §2
HOP-62 = assay: Antiproliferative activity against human HOP-62 cells assessed as growth inhibition at 10 uM relative to control; conditions: read-out: GI; procedure, shortened: as §2
HOP-92 = assay: Antiproliferative activity against human HOP-92 cells assessed as growth inhibition at 10 uM relative to control; conditions: read-out: GI; procedure, shortened: as §2
NCI-H226 = assay: Antiproliferative activity against human NCI-H226 cells assessed as growth inhibition at 10 uM relative to control; conditions: read-out: GI; procedure, shortened: as §2
NCI-H23 = assay: Antiproliferative activity against human NCI-H23 cells assessed as growth inhibition at 10 uM relative to control; procedure, shortened: as §2
NCI-H322M = assay: Antiproliferative activity against human NCI-H322M cells assessed as growth inhibition at 10 uM relative to control; conditions: read-out: GI; procedure, shortened: as §2
NCI-H460 = assay: Antiproliferative activity against human NCI-H460 cells assessed as growth inhibition at 10 uM relative to control; conditions: read-out: GI; procedure, shortened: as §2
NCI-H522 = assay: Antiproliferative activity against human NCI-H522 cells assessed as growth inhibition at 10 uM relative to control; conditions: read-out: GI; procedure, shortened: as §2
COLO 205 = assay: Antiproliferative activity against human COLO 205 cells assessed as growth inhibition at 10 uM relative to control; conditions: read-out: GI; procedure, shortened: as §2
HCC 2998 = assay: Antiproliferative activity against human HCC 2998 cells assessed as growth inhibition at 10 uM relative to control; procedure, shortened: as §2
HCT-116 = assay: Antiproliferative activity against human HCT-116 cells assessed as growth inhibition at 10 uM relative to control; conditions: read-out: GI; procedure, shortened: as §2
HCT-15 = assay: Antiproliferative activity against human HCT-15 cells assessed as growth inhibition at 10 uM relative to control; conditions: read-out: GI; procedure, shortened: as §2
HT-29 = assay: Antiproliferative activity against human HT29 cells assessed as growth inhibition at 10 uM relative to control; conditions: read-out: GI; procedure, shortened: as §2
KM12 = assay: Antiproliferative activity against human KM12 cells assessed as growth inhibition at 10 uM relative to control; conditions: read-out: GI; procedure, shortened: as §2
SW-620 = assay: Antiproliferative activity against human SW-620 cells assessed as growth inhibition at 10 uM relative to control; conditions: read-out: GI; procedure, shortened: as §1
SF-295 = assay: Antiproliferative activity against human SF-295 cells assessed as growth inhibition at 10 uM relative to control; procedure, shortened: as §2
SF-539 = assay: Antiproliferative activity against human SF-539 cells assessed as growth inhibition at 10 uM relative to control; conditions: read-out: GI; procedure, shortened: as §2
SNB-19 = assay: Antiproliferative activity against human SNB-19 cells assessed as growth inhibition at 10 uM relative to control; procedure, shortened: as §1
SNB-75 = assay: Antiproliferative activity against human SNB-75 cells assessed as growth inhibition at 10 uM relative to control; conditions: read-out: GI; procedure, shortened: as §1
U-251 = assay: Antiproliferative activity against human U251 cells assessed as growth inhibition at 10 uM relative to control; conditions: read-out: GI; procedure, shortened: as §1
LOX IMVI = assay: Antiproliferative activity against human LOX IMVI cells assessed as growth inhibition at 10 uM relative to control; conditions: read-out: GI; procedure, shortened: as §2

`C/C(=C(/c1ccccc1)c1ccc(OCC(O)CN2CCOCC2)cc1)c1ccccc1` (stereo not drawn) showed an inhibition of growth at 10 µM (SR) of 52.8%, an inhibition of growth at 10 µM (CCRF-CEM) of 19.6% and an inhibition of growth at 10 µM (HL-60(TB)) of 39.3%. For the same compound, the inhibition of growth at 10 µM (K562) was 80.3%, the inhibition of growth at 10 µM (MOLT-4) was 38.5% and the inhibition of growth at 10 µM (RPMI-8226) was 25%. It also gave an inhibition of growth at 10 µM (A549) of 12.8%, an inhibition of growth at 10 µM (EKVX) of 3.36% and an inhibition of growth at 10 µM (HOP-62) of 9.9%. The inhibition of growth at 10 µM (HOP-92) was 19.8%, the inhibition of growth at 10 µM (NCI-H226) was 3.44% and the “growth inhibition (GI)” value (NCI-H23) was “inactive”. It also gave an inhibition of growth at 10 µM (NCI-H322M) of 4.48%, an inhibition of growth at 10 µM (NCI-H460) of 7.41% and an inhibition of growth at 10 µM (NCI-H522) of 26.7%. The inhibition of growth at 10 µM (COLO 205) was 30.6%, the “growth inhibition (GI)” value (HCC 2998) was “inactive” and the inhibition of growth at 10 µM (HCT-116) was 53.6%. For the same compound, the inhibition of growth at 10 µM (HCT-15) was 46.2%, the inhibition of growth at 10 µM (HT-29) was 86.9% and the inhibition of growth at 10 µM (KM12) was 36.4%. The inhibition of growth at 10 µM (SW-620) was 11.4%, the “growth inhibition (GI)” value (SF-295) was “inactive” and the inhibition of growth at 10 µM (SF-539) was 25.8%. The “growth inhibition (GI)” value (SNB-19) was “inactive”, the inhibition of growth at 10 µM (SNB-75) was 8.61% and the inhibition of growth at 10 µM (U-251) was 19.9%. It also gave an inhibition of growth at 10 µM (LOX IMVI) of 12.2%.
